A selection: hits, their analogues and other compounds. The true share with any hit is near 3.9%.
TAAR1 antag = human TAAR1 antagonists, primary screen, Fluo-8 calcium fluorescence, CHO RD-HGA16 cells | Trace amine-associated receptor 1 (Homo sapiens), Q96RJ0 | antagonist | inhibition, % at 3 µM | hit rate 1.5% among 360,000 | AID 624466, 2012;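 active = inhibition above a per-plate cutoff, the mean inhibition of test compounds on that plate plus 3 SD, cut at about 49% in these data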;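 note: 0% = DMSO plus EC80 beta-PEA response and 100% = DMSO alone without agonist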
Target sequence (Q96RJ0 whole entry, looked up): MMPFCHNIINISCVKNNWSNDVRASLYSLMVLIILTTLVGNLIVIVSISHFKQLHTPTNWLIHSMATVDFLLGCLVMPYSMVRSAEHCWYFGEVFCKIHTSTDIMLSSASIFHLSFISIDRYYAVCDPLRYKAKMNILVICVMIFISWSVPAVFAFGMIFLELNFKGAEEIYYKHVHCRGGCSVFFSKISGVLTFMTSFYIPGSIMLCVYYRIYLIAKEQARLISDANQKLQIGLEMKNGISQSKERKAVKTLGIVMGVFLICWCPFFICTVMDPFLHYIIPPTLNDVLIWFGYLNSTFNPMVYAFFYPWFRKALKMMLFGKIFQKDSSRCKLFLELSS
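Assay system: RD-HGA16 CHO cells with stable hTAAR1 and Gα16 / Reagent: EC80 β-phenethylamine stimulus / Doses: 3 µM, single point / Timing: dye loading 75 min at 37 °C, then 30 min room temperature / Measured by: Fluo-8 intracellular calcium dye fluorescence, real-time kinetic reads / Controls: vehicle wells and EC80 agonist wells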
TAAR1 ag = human TAAR1 agonists, primary screen, Fluo-8 calcium fluorescence, CHO RD-HGA16 cells; Trace amine-associated receptor 1 (Homo sapiens), Q96RJ0; vehicle wells 0%, saturating PEA agonist 100%; activation, % at 3 µM; hit rate 0.99% among 360,000; AID 624467, 2012;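 active = activation above the mean activation of all test compounds in the run plus 3 SD, cut at about 38% in these data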
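Assay system: CHO-derived RD-HGA16 cells with stable Gα16 and human TAAR1; timing: 17-24 h seeding, 75 min 37 °C dye, 30 min RT; read-out: % activation from peak over basal fluorescence ratio, DMSO-to-PEA scaled; measured by: kinetic Fluo-8 calcium fluorescence; benchmarks: low control DMSO, high control PEA (EC100); doses: 3 µM single concentration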
CHRM1 agonist = human M1 muscarinic receptor agonists, primary screen, Fluo-8 calcium fluorescence, CHO-K1 cells, HTS | Muscarinic acetylcholine receptor M1 (Homo sapiens), P11229 | CHO-K1 hM1, agonist mode; 0% DMSO, 100% acetylcholine EC100 | hit rate 0.33% among 360,000 | activation, % at 3 µM;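 active = activation above the run's mean compound activation plus 3 SD, cut at about 16% in these data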;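 note: peak over basal fluorescence ratio within a 140 s kinetic read after compound addition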
M1 antag = human M1 muscarinic receptor antagonists, primary screen, CHO-K1 cells, Fluo-8 calcium fluorescence, 1536-well. hit rate 1.3% among 360,000. inhibition, % at 3 µM. CHO-K1 hM1, ACh EC80 antagonist. Muscarinic acetylcholine receptor M1 (Homo sapiens), P11229;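 active = percent inhibition above its own plate's cutoff, namely the mean of that plate's compound wells plus 3 SD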;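 note: peak over basal fluorescence ratio during 140 s after agonist addition; 0% = ACh EC80 plus DMSO and 100% = DMSO alone without agonist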
M1 PAM = human M1 muscarinic receptor positive allosteric modulators, primary screen, CHO-K1 cells, Fluo-8 calcium fluorescence, 1536-well | Muscarinic acetylcholine receptor M1 (Homo sapiens), P11229 | CHO-K1 hM1, ACh EC20; 0% = ACh EC20, 100% = maximal ACh | activation, % at 3 µM | hit rate 0.088% among 360,000 | AID 588819, 2011; in the data active = activation above about 19%, passing the limit was not always enough
HTR2A ag = mouse Htr2a agonists via beta-arrestin recruitment, primary screen, cell-based, luminescence. 5-hydroxytryptamine receptor 2A (Mus musculus), P35363. CHO-K1 mHTR2A beta-arrestin complementation; percent of 30 µM serotonin response. activation, % at 7.6 µM. hit rate 0.66% among 360,000. AID 624169, 2012;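 active = activation above a run cutoff, the mean activation of all tested compounds plus 3 SD, cut at about 14% in these data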;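 note: 0% = plate median of compound wells and 100% = 30 µM serotonin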
An asterisk follows results filed as active; nt = no result given.

SMILES	TAAR1 antag	TAAR1 ag	CHRM1 agonist	M1 antag	M1 PAM	HTR2A ag
O=C(Cc1cccs1)NCc1ccc2c(c1)OCO2	9	2	-1	-2	6	-4
CC(C)c1ccc(-c2nnc(SCC(=O)NC3CC3)n2C)cc1	-46	1	-3	-2	20	-1
CN(C(=O)CCCN1CCCC1=O)C1CCCN(Cc2ccccc2F)C1 (stereo not drawn)	-16	4	-7	81*	-23	1
Cn1c(=O)c2c(ncn2CC(O)CNc2ccc(F)cc2)n(C)c1=O (stereo not drawn)	-4	3	-2	-14	6	-1
CC(C)(C)OC(=O)C(C1NC(C(=O)O)C(C)(C)S1)N1C(=O)c2ccccc2C1=O (stereo not drawn)	-9	13	-1	-6	4	-3
CC(NC(=O)Nc1ccc([N+](=O)[O-])cc1)C(c1ccccc1)N1CCOCC1 (stereo not drawn)	-3	49*	26*	2	-1	-5
CC(C)S(=O)(=O)N1CCCC(c2cc(C(=O)NCc3ccccc3)no2)C1 (stereo not drawn)	-17	1	-2	-11	8	-5
Cc1ccc(-c2c(NCCc3ccccc3)c(=O)c2=O)cc1	-5	2	0	-6	15	-5
Cc1ncc(CN2CCCC(C(=O)Nc3ccc(-c4cccc(F)c4)cc3)C2)n1C (stereo not drawn)	-8	5	-3	32*	-18	-12
CC(C)(C(N)=O)c1ccccc1	-3	3	-3	6	2	5
O=C(CCS(=O)(=O)c1cccs1)Nc1ccc(C(=O)NCc2cccs2)cc1	0	6	-6	-3	1	-4
COc1cccc(-c2csc(N3CCN(C(=O)Nc4ccc(Cl)cc4)CC3)n2)c1	58*	10	-2	31	-12	-2
O=C(Nc1ccc(C(=O)N2CCC(N3CCOCC3)CC2)cc1)c1ccc(Br)o1	18	1	-5	3	6	-4
COC(=O)c1cc2sc(Cl)cc2n1Cc1nc(-c2ccccc2)oc1C	1	0	1	5	0	5
O=c1oc2ccc3ccccc3c2cc1-c1nnc(-c2ccccc2)o1	-2	4	-5	2	-3	5
CCC1CCC(N2CCN(c3ccccc3F)CC2)CC1 (stereo not drawn)	-29	3	-6	11	-10	-5
COCCN1C(=O)/C(=C/c2ccc(N3CCCC3)cc2)SC1=S	50*	52*	4	10	1	0
NC(=O)c1ccsc1NC(=O)COC(=O)c1ccc(Cl)c(N)c1	53*	14	3	6	7	10
CC(C)N1CCN(C(=O)c2ccc(OC3CCN(CCc4ccccc4)CC3)cc2)CC1	-18	2	-6	43*	-20	-11
COC(=O)C1=C(C)NC2=C(C(=O)CCC2)C1c1ccc(-c2ccsc2C(=O)OC)o1 (stereo not drawn)	28	45*	25*	6	-3	-1
O=[N+]([O-])c1ccc(Cl)c(S(=O)(=O)N2CCCCCC2)c1	nt	nt	-12	-2	2	3
CCCCNC(=O)C1CC(c2ccc(C(F)(F)F)cc2)=NO1 (stereo not drawn)	-11	12	1	0	-3	4
O=C(CN1CCN(c2ccccn2)CC1)N1c2ccccc2Sc2ccc(C(F)(F)F)cc21	-11	0	-7	31*	-27	-8
Cc1cc(NC(=O)CS(=O)(=O)c2ccc(Cl)cc2)no1	-23	2	-2	-10	4	2
N#CC1(NC(=O)COC(=O)C2=COCCO2)CCCCC1	-2	5	24*	-2	2	-2
SMILES	TAAR1 antag	TAAR1 ag	CHRM1 agonist	M1 antag	M1 PAM	HTR2A ag
CC1CCc2sc(NC(=O)C3CC(Cl)=CCC3C(=O)O)c(C#N)c2C1 (stereo not drawn)	10	-2	-8	9	-9	-1
CCOC(=O)C1CCCN(C(=O)c2cc(Cl)ccc2Cl)C1 (stereo not drawn)	8	16	19*	-5	2	1
NC(=O)c1ncn([C@@H]2O[C@H](C(=O)N[C@H](Cc3c[nH]c4ccccc34)C(=O)O)[C@@H](O)[C@H]2O)n1	-3	2	nt	nt	nt	nt
CC(=O)Nc1ccc(S(=O)(=O)N2CCC(c3nc4c(nnn4Cc4ccccc4Cl)c(=O)[nH]3)CC2)cc1	-16	-2	-13	10	-6	5
CCCN1C(=O)c2n[nH]c(C)c2C1c1ccc2c(c1)OCO2 (stereo not drawn)	-15	-1	nt	nt	nt	nt
COCCn1c(N)c(C(=O)NCC2CCCO2)c2nc3ccccc3nc21 (stereo not drawn)	49*	15	-1	3	-13	1
CC1CC(C)CN(C(=O)COC(=O)c2cc(S(=O)(=O)N3CCOCC3)ccc2F)C1 (stereo not drawn)	-18	0	-2	57*	-18	9
CCC(=O)N(CCO)Cc1cc2ccc(C)c(C)c2[nH]c1=O	-14	5	-3	-10	13	-3
Cc1noc(-c2ccccc2)c1NC(=O)Nc1ccc(Cl)cc1	-15	7	0	41*	-24	-8
COc1cc(CN2C[C@@H](CO)O[C@@H](n3cnc4c(Nc5ccccc5)ncnc43)C2)cc(OC)c1OC	60*	15	0	33	-20	-3
C[C@@H]1CN([C@H](C)CO)C(=O)c2cc(NS(=O)(=O)c3ccccc3)ccc2O[C@@H](C)CCCCO[C@@H]1CN(C)Cc1ccc(Cl)c(Cl)c1	-33	8	nt	nt	nt	nt
CCCCCCCCCCC[N+](C)(C)CC/C=C1/c2ccccc2Sc2ccc(Cl)cc21	nt	nt	-10	99*	-30	-1
CC(C)c1ccc(CN2CCC(Oc3ccc(C(=O)N4CCCC4)cc3)CC2)cc1	-14	1	-4	81*	-23	-5
Cc1ncc(CN2CCCC(C(=O)Nc3ccc(-c4cscn4)cc3)C2)cn1 (stereo not drawn)	-6	1	1	-13	10	8
Oc1[nH]c2ccccc2c1N=Nc1ccccc1F	8	39*	-1	8	-7	0
